Laboratory results: ChEMBL document CHEMBL4513216, “Probing the Open Global Health Chemical Diversity Library for Multistage-Active Starting Points for Next-Generation Antimalarials” (ACS Infect Dis, 2020)

test: Toxicity liver stage against HepG2, at 10uM; format: cell-based; design: test concentration 10 uM, cell line HepG2-A16-CD81EGFP; settings: human, HepG2-A16-CD81EGFP cells; read-out: INHIBITION
In short: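 Uninfected HepG2-A16-CD81EGFP cells, 3 × 10^3 per well, 1536-well, plated on prespotted compound at 10 μM final, parasite-free screening media added to match infected plates; puromycin 10 μM positive, DMSO 0.5% negative; run in parallel with 48 h PbLuc assay at 37 °C, 5% CO2; viability by CellTiter-Glo luminescence, normalized to controls.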

| Compound | cytotoxicity at 10 µM [%] |
| --- | --- |
| CC(Sc1nc(N)cc(N)n1)c1nc(C(C)(C)C)no1 (stereo unspecified) | -5.27 |
| CC[C@H]1CN2CC[C@H]1C[C@@H]2CNC(=O)Nc1ccc(Br)cc1 | 1.08 |
| O=C(NC[C@H]1CCCC[C@H]1O)c1ccc2nc(-c3ccco3)[nH]c2c1 | -5.78 |
| CCN(C)C(=O)c1ccc2c(c1)C(c1nc[nH]n1)CN2S(C)(=O)=O (stereo unspecified) | -137 |
| CO[C@H]1CN(S(=O)(=O)c2cn(C)cn2)[C@@H]2CCCO[C@H]12 | -132 |
| O=C(c1ccc[nH]1)N1CCOC2(COCCN(c3cncnc3)C2)C1 (stereo unspecified) | 7.7 |
| Cn1cc(CN2CCC3(CCCN(C(=O)c4cscn4)C3)C2)cn1 (stereo unspecified) | 1.71 |
| COCCN1C(=O)CCC12CCCN(c1ncc(F)cn1)CC2 (stereo unspecified) | -8.92 |
| CC(C)[C@H](NC(=O)NC1CCS(=O)(=O)C1)C(=O)NCc1ccccc1Cl (stereo partly specified) | 5.91 |
| CC(C)n1ncc2c1NC(=O)CC21C(=O)Nc2c(Cl)cccc21 (stereo unspecified) | -1.58 |
| CCOC(=O)CCNC(=O)N1CCN(c2nc3ccccc3n2C)CC1 | 4.88 |
| Cc1ncsc1CN1C[C@@H]2COC[C@]2(COc2ccc(C#N)cn2)C1 | -25.6 |
| O=C(Nc1cc(-c2ccncc2)no1)C1CCCCC1 | -5.37 |
| O=C(Cn1cc(I)cn1)N1CCc2ccccc2C1 | 11.2 |
| COc1ccccc1N1CC(NC(=O)Cn2cc(C)nn2)CC1=O (stereo unspecified) | 11.6 |
| CS(=O)(=O)c1cn[nH]c1C1CCCCN1C(=O)c1ccsc1 (stereo unspecified) | -18.6 |
| COCCN1CCC(c2cncc(N(C)C)n2)CC1 | -25.5 |
| CCn1nnnc1-c1cccc(NC(=O)COC2CCCC2)c1 | -0.47 |
| O=C(CN1CCS(=O)(=O)CC1)Nc1ccc(N2CCCC2)nc1 | 10.3 |
| O=S(=O)(Cc1cc(-c2ccccc2)no1)CC1CCCO1 (stereo unspecified) | 4.7 |
| CC(C)c1nnc2n1CCN(Cc1cccc3c1OCCO3)C2 | -1.26 |
| O=C(Nc1ccc(-c2csnn2)cc1)N1CC[C@H](O)C1 | -4.62 |
| CS(=O)(=O)CCn1ccc(NCc2ccc(C#N)cc2)n1 | 6.56 |

| Compound | cytotoxicity at 10 µM [%] |
| --- | --- |
| CC(C)c1nnc(CN2CC(n3cccn3)Cc3ccccc32)o1 (stereo unspecified) | -146 |
| Cc1cccc(N2CCN(C(=O)CNCCn3cccn3)CC2)c1 | -6.16 |
| CNS(=O)(=O)c1c(C)sc2ccccc12 | 4.18 |
| Cc1cnn(CCNc2cnc3ccccc3n2)c1 | 11.4 |
| Cc1oc(C(=O)Nc2cccc(Cl)c2C)cc1S(N)(=O)=O | 7.46 |
| CCCNC(=O)CNC(=O)CC1CCCc2cc(OC)ccc21 (stereo unspecified) | -4.52 |
| CN(Cc1nc2ccccc2[nH]1)C(=O)CN(C)c1ccccc1 | -2.46 |
| COc1ccc2c(c1)CCCC2CC(=O)NCC(=O)O (stereo unspecified) | -4.31 |
| Cc1nc(C)c(C(=O)N2CCc3c(Cl)cccc32)o1 | -1.55 |
| Cc1cc(CNC(=O)NCC(O)c2cccc(C(F)(F)F)c2)no1 (stereo unspecified) | -6.79 |
| CCc1ncncc1C(=O)NCCNS(=O)(=O)c1ccc(C)cc1 | -5.95 |
| Cc1ccccc1CN(Cc1ccccn1)C(=O)CN(C)C(C)C | -0.675 |
| Cc1c(C(=O)NC2=NCCS2)cnn1-c1ccc(Cl)cc1 | 1.51 |
| O=C(CCc1cccs1)NCC1CCCN1c1cccnn1 (stereo unspecified) | -1.9 |
| CCC(C)NC(=O)c1cccc(CNC(=O)CC(F)(F)F)c1 (stereo unspecified) | 6.99 |
| CCNS(=O)(=O)C1CCN(C(=O)c2c(F)cc(F)cc2F)C1 (stereo unspecified) | 7.43 |
| CNC(=O)Cc1ccccc1NC(=O)NCc1ccc(SC)cc1 | -1.88 |
| CC(C)NC(=O)NCc1ccnc(N(C)C)n1 | -3.63 |
| N#Cc1ccc(CNC(=O)C2=NN(c3ccccc3)C(=O)CN2)cc1 | -1.8 |
| c1cnn(CC2CN(Cc3csc(-c4ccsc4)n3)CCO2)c1 (stereo unspecified) | 3.23 |
| Cc1ccc(-c2nnc(CN3CCNC(=O)C3)o2)cc1 | -1.26 |
| Cc1cc(NC(=O)NCCc2cccnc2)n(C)n1 | -3.86 |
| Cn1ccnc1-c1cccc(NC(=O)NCCCN2CCOCC2)c1 | -5.01 |

| Compound | cytotoxicity at 10 µM [%] |
| --- | --- |
| Cc1ccc(NC(=O)N(CCO)Cc2ccsc2)cc1 | 3.58 |
| O=C(CCNS(=O)(=O)c1ccccc1)N1CCOC(c2ccccc2)C1 (stereo unspecified) | 6.6 |
| COc1ccc2cccc(CC(=O)NCc3nccc(N)n3)c2c1 | 0.684 |
| CC(C)Cn1cnnc1C1CCCN1C(=O)c1cc2ccccn2c1 (stereo unspecified) | -0.384 |
| CCc1nnc(C(C)N(C)Cc2c(C)nn(-c3ccccc3)c2C)o1 (stereo unspecified) | -9.85 |
| Cc1ccc(N2CCCC(N(C)c3ncnc4c3CCC4)C2)nn1 (stereo unspecified) | 6.86 |
| CCS(=O)(=O)N(C)C1CCN(Cn2ccc(-c3ccc(F)cc3)n2)CC1 | 1.95 |
| Cc1nc(CNC(=O)Nc2ccc(N(C)C)nc2)sc1C | -0.222 |
| CSCc1cc(C(=O)NC2(C#N)CCSC2)ccc1F (stereo unspecified) | -4.59 |
| Cc1cc(C)n(C2CN(Cc3ccccn3)C2)n1 | -3.67 |
| Cc1nn2c(nc1=O)-c1ccccc1NC2C(=O)O (stereo unspecified) | 5.32 |
| CN(C)C(=O)C1CSCN1C(=O)CCc1ccco1 (stereo unspecified) | -6.53 |
| Cc1nc(C2CCCN2CCOCC2CC2)no1 (stereo unspecified) | -4.56 |
| C=C(C)COCCNC(=O)N1CCc2c(cccc2OC)C1 | 3.55 |
| CC(C)c1nc(CNc2ccc(CNS(C)(=O)=O)cc2)cs1 | 3.82 |
| Cn1ccc(NC(=O)Cc2cccc(F)c2)n1 | 1.44 |
| Cc1csc2c(=O)n(CCN3CCNCC3)cnc12 | -3.5 |
| Cc1nc(CNC(=O)CC2C(=O)NCCN2Cc2ccccc2C)n[nH]1 (stereo unspecified) | -7.21 |
| COc1cc(C(=O)NCC2CCCN(Cc3ccco3)C2)ccn1 (stereo unspecified) | -3.94 |
| O=C1NCC2(CCCN(C(=O)Nc3ccc4scnc4c3)CC2)O1 (stereo unspecified) | -5.59 |
| CC1(C)OC(=O)N(CC(=O)N2CCC(c3ccccc3Cl)C2)C1=O (stereo unspecified) | -21.4 |
| CO[C@H]1CN(Cc2c(C)ccc3ncccc23)CC[C@H]1N | -146 |
| O=C(CCN1CCCCC1)N1CCC(Cc2ccc(CO)cc2)C1 (stereo unspecified) | -7.33 |

| Compound | cytotoxicity at 10 µM [%] |
| --- | --- |
| Cc1cc(CC(=O)N2CCN(C)[C@@H]3CS(=O)(=O)C[C@@H]32)ccc1F | -3.89 |
| Cc1nc(O)cc(CN2C[C@H](NC(=O)C3CCCC3)[C@@H](C3CC3)C2)n1 | -4.7 |
| O=C(CN1CCCC1c1nc(-c2ccccn2)no1)N1CCNCC1 (stereo unspecified) | 9.28 |
| COc1ccc(Cl)cc1C(C(=O)O)N(C)Cc1ccon1 (stereo unspecified) | -5.92 |
| CN1CCN(C[C@H]2CC[C@@H](Cc3ccc(CN4CCCC4)cc3)O2)CC1 | -7.32 |
| CC(C)C1CN(c2ncccc2Cl)CCC(=O)N1Cc1ccc(F)cc1 (stereo unspecified) | 2.41 |
| CCn1ccnc1CNc1nccc(-c2cn(C)nc2C)n1 | -4.6 |
| Cn1cc(C(=O)N2CCCN(C3Cc4ccccc4C3)CC2)cn1 | -3.68 |
| CNC(=O)[C@@H]1C[C@H](N)CN1Cc1cc2cc(OC)ccc2nc1O | -6.69 |
| CN1CCCC(c2nc3c([nH]2)CC(C)(C)CNC3=O)C1 (stereo unspecified) | 9.01 |
| Cc1csc(S(=O)(=O)N2CCN(C)C3(CCC(=O)N(C)CC3)C2)c1 (stereo unspecified) | 1.67 |
| Cc1[nH]c(=O)[nH]c(=O)c1CC(=O)N1CCCN(CC2CC2)C(C(C)C)C1 (stereo unspecified) | -160 |
| CCn1c(N)nc2cc(C(=O)N3CCCOCC3)cnc21 | -8.24 |
| CCNC(=O)[C@@H]1C[C@H](N)CN1c1cc(CC)nc(N(C)C)n1 | -3.08 |
| COc1ccc(C(=O)N2CC(c3ccncc3)C2)c(OC)c1OC | -1.86 |
| Cc1ccc(NC2CCN(C(=O)c3cscn3)CC2)nn1 | -8.73 |
| c1ccc(CCN2CCOC(CNc3cccnn3)C2)nc1 (stereo unspecified) | -1.56 |
| COCCN1CCN(CCS(C)(=O)=O)CC1C (stereo unspecified) | -1.22 |
| NC(=O)C1CN(C(=O)Nc2ccccc2Oc2ccccc2Cl)CCO1 (stereo unspecified) | -10.5 |
| Cc1ccc(N2CCCC(NCc3nnc4n3CCCC4)C2=O)cc1 (stereo unspecified) | -6.69 |
| Cc1noc(C2CCCN(C(=O)c3ccc(N(C)C)nc3)C2)n1 (stereo unspecified) | -4.69 |
| CCn1cc(CN2CCCN(C(=O)c3cccc(C#N)c3)CC2)cn1 | 0.893 |
| CCOc1ncccc1CNC(=O)NCC(O)c1ccccc1OC (stereo unspecified) | -6.85 |

| Compound | cytotoxicity at 10 µM [%] |
| --- | --- |
| Cc1nn(C)c(C)c1C1CCCN1C(=O)c1ccc(N(C)C)nn1 (stereo unspecified) | -10.6 |
| NC(=O)C1CCN(C(=O)NCCOc2ccc3c(c2)OCO3)C1 (stereo unspecified) | -13.3 |
| O=C(NCC(=O)N1CCC2(CC1)OCCO2)c1ccoc1 | -9.55 |
| O=C(c1cn(-c2ccccc2)nn1)N1CCCC(n2cccn2)C1 (stereo unspecified) | -7.85 |
| Cc1ccc(F)cc1S(=O)(=O)NCc1cccc(C(=O)N2CCCC2)c1 | -15.1 |
| CCn1c(C)nnc1CN(C)C1CCN(CCCSC)C1 (stereo unspecified) | -6.21 |
| Cc1cc(CN(C)C2CCCN(Cc3noc(C)n3)C2)on1 (stereo unspecified) | -5.85 |
| Cc1csc(CNC(=O)Cc2ccc3c(c2)OCCO3)n1 | -1.3 |
| CCn1cnnc1C1CCCN(C(=O)COc2ccc(Cl)cc2)C1 (stereo unspecified) | -5.26 |
| Cn1cc(N2C[C@@H]3CN(Cc4ccoc4)C[C@@H]3C2=O)cn1 | -2.93 |
| COc1ccc2c(c1)C1(CCN(Cc3ccccn3)CC1)N(C)CC2 | -150 |
| Cc1nn(C)c(N(C)C)c1CNCc1cccc(CN(C)C)c1 | -3.01 |
| O=C(c1ccco1)N1CCCC12CCN(c1ncccn1)CC2 | 3.23 |
| Cc1cc(C(=O)N2C[C@@H]3COC[C@]3(CN(C)C)C2)sc1C | -146 |
| CN1CCS(=O)(=O)[C@@H]2CCN(C(=O)c3ccccc3)CC[C@@H]21 | -127 |
| O=C(NC[C@H]1OC[C@@H]2CN(Cc3ccco3)CC[C@@H]21)c1cscn1 | -145 |
| Cc1noc(C)c1CN(C)CC(=O)Nc1ccnn1C(C)C1CC1 (stereo unspecified) | -2.82 |
| CSCC(=O)N1C[C@@H]2CC[C@H]1CN(C1Cc3ccccc3C1)C2 | -6.08 |
| O=C(c1cnccn1)N1C[C@H]2CC[C@@H](C1)N(C(=O)CCc1ccsc1)C2 | 3.24 |
